{
  "source": "paper PMC11911394",
  "about": "(Nature Communications, 2025)",
  "key": {"[1]": {"system": "nirFAST", "assay": "Characterization of nirFAST with prototypical FAST", "format": "physicochemical", "details": "fluorogen bound to nirFAST", "outline": "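His-tag-purified protein came from E. coli BL21(DE3) or Rosetta(DE3)pLysS, induced overnight with 1 mM IPTG at 16 °C and isolated on Ni-NTA. Spectra were recorded in PBS pH 7.4 at 25 °C on a plate reader. Quantum yield was measured in 96-well plates against a reference fluorogen:protein complex. Protein was 40 µM, with fluorogen usually 6 to 0.375 µM, giving >99% complex.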"}, "[2]": {"system": "HeLa cells", "assay": "Cell viability assay", "format": "cell-based", "details": "at the dose used for imaging; HeLa and HEK293T (Supplementary Fig. 8)", "outline": "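HeLa cells were grown in MEM with phenol red, Glutamax I, 1 mM sodium pyruvate, 1% non-essential amino acids, 10% FBS and 1% penicillin–streptomycin at 37 °C and 5% CO₂. They were exposed to fluorogen at the indicated concentrations for 24 h. Viability was read as CellTiter-Glo luminescence on a plate reader, per kit protocol.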"}, "[3]": {"system": "LAMP1–mCherry–FIREtag and nir-FIREmate–KIF17", "assay": "nirCATCHFIRE control of lysosome positioning", "format": "cell-based", "details": "HeLa cells co-expressing LAMP1–mCherry–FIREtag and nir-FIREmate–KIF17"}, "[4]": {"system": "nirFAST", "assay": "nirFAST labeling kinetics in live HeLa cells", "format": "cell-based", "details": "10 µM fluorogen"}, "[5]": {"system": "zebrafish larvae", "assay": "Imaging of injected nirFAST-expressing HEK293T cells in zebrafish larvae", "format": "in vivo, zebrafish (Danio rerio)", "details": "zebrafish larvae 4 dpf, 45 min of treatment", "outline": "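HEK293T cells were transfected with a nirFAST-P2A-EGFP plasmid and, after 24 h, suspended at 10,000,000 cells/mL in serum-free DMEM. About 5–10 nL was microinjected near the heart of 2 dpf nacre larvae anesthetized with 0.02% MS-222. Larvae were raised at 28 °C, and green-positive ones were chosen. At 4 dpf they were incubated 45 min with fluorogen, anesthetized, mounted laterally in 0.8% low-melt agarose and imaged confocally.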"}, "[6]": {"format": "physicochemical", "details": "exciting with red light", "outline": "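Steady-state UV-Vis absorption and fluorescence spectra were recorded on a plate reader in PBS pH 7.4 at 25 °C.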"}},
  "data": [
    {"smiles": "Cc1cc(/C=C2\\SC(=S)NC2=O)c(C)cc1O", "note": "[HBR-2,5DM]", "values": [
      {"measurement": "fluorescence activation by nirFAST", "setting": "[1]", "value": "failed to activate efficiently the fluorescence"}
    ]},
    {"smiles": "Cc1cc(/C=C2\\SC(=S)NC2=O)cc(C)c1O", "note": "[HBR-3,5DM]", "values": [
      {"measurement": "FQY of assembly with nirFAST", "setting": "[1]", "value": 37, "unit": "%"}
    ]},
    {"smiles": "COc1cc(/C=C2\\SC(=S)NC2=O)cc(OC)c1O", "note": "[HBR-3,5DOM]", "values": [
      {"measurement": "FQY of assembly with nirFAST", "setting": "[1]", "value": 24, "unit": "%"}
    ]},
    {"smiles": "Cc1cc(/C=C2\\SC(=S)NC2=O)ccc1O", "note": "[HMBR]", "values": [
      {"measurement": "fluorescence activation by nirFAST", "setting": "[1]", "value": "failed to activate efficiently the fluorescence"}
    ]},
    {"smiles": "COc1cc(/C=C/C=C2\\SC(=S)NC2=O)cc(OC)c1O", "note": "[HPAR-3,5DOM, (Z)-5-((E)-3-(4-hydroxy-3,5-dimethoxyphenyl)allylidene)-2-thioxothiazolidin-4-one]", "values": [
      {"measurement": "toxicity for mammalian cells", "setting": "[2]", "value": "non-toxic"},
      {"measurement": "effect on lysosome positioning", "setting": "[3]", "value": "displacement of lysosomes from the perinuclear region to the cell periphery"},
      {"measurement": "time to complete labeling of nirFAST after fluorogen addition", "setting": "[4]", "value": "complete within twenty seconds"},
      {"measurement": "detection of nirFAST-expressing HEK293T cells in larvae", "setting": "[5]", "value": "efficiently detected"},
      {"measurement": "fluorescence of free fluorogen", "setting": "[6]", "value": "completely non-fluorescent"}
    ]}
  ]
}
